# Measurements pooled from the literature.
# Each line is one published result; the experiments were not run side by side.
# Target: Mitogen-activated protein kinase kinase kinase 3 (MAP3K3, Homo sapiens, UniProt Q99759)
# Residues used in one study (Q99759 1-626): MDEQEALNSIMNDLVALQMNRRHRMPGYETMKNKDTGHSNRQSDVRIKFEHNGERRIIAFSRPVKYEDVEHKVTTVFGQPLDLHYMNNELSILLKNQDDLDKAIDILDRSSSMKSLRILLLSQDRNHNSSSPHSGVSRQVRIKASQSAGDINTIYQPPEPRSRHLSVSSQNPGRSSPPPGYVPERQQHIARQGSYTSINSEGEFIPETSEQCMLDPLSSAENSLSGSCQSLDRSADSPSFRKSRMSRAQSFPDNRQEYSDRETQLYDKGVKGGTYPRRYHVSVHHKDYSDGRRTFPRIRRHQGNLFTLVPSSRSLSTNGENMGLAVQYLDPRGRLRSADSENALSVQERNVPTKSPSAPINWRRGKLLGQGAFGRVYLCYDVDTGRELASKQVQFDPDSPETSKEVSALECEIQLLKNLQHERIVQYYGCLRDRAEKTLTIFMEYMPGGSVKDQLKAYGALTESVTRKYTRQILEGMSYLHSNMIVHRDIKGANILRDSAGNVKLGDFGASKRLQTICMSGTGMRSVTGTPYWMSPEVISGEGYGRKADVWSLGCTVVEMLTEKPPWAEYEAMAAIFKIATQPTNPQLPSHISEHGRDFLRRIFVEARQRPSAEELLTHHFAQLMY
SMILES,read-out,mode,technique,tested at,quantity,value
CN(c1ccnc(CNc2nc(Nc3ccc4c(c3)CC(=O)N4)ncc2C(F)(F)F)n1)S(C)(=O)=O,cell-free assay,,competition with immobilised ligand,1 µM,remaining binding,44%
COc1cc(Cl)c(C(=O)N[C@@H](CN[C@H]2CC[C@@H](N)CC2)Cc2ccc(C#N)cc2)cc1-c1ccc(CN[C@H](C)c2ccc(C)cc2)o1,enzyme activity,inhibitor,,1 µM,remaining activity,95%
CN1CC(Oc2cnc(C#N)cc2-c2ccn3nc(NC(=O)C4CC4)cc3c2)C1,enzyme activity,inhibitor,,1 µM,inhibition,3%
COc1cc(Nc2c(C#N)cnc3cc(OCCCN4CCN(C)CC4)c(OC)cc23)c(Cl)cc1Cl,cell-free assay,,,0.5 µM,remaining signal,11.8%
CCOc1cc(-c2nncn2C)ccc1Nc1ncc2cc(C)nc(NCC(C)(C)C)c2n1,cell-free assay,,TR-FRET,1 µM,inhibition,≤ 15%
COc1ccc(F)cc1C(=O)NCc1ccc(-c2nn([C@@H](C)C(F)(F)F)c(N)c2C(N)=O)cc1,target engagement in cells,inhibitor,chemoproteomics,10 nM,inhibition,4.7%
O=C(Nc1cnn(-c2csc(C(=O)NC3COC3)c2)c1)Nc1c(F)cccc1Cl,enzyme activity,inhibitor,,5 µM,remaining activity,81.9%
C[C@H](c1ccc(F)cc1)N(Cc1cccc(C(=O)O)c1)C(=O)c1cnc2ccccc2c1,cell-free assay,,competition with immobilised ligand,1 µM,remaining binding,100%
O=C1Nc2ccc(Cl)cc2C1=Cc1cc(Cl)c(O)c(Cl)c1,cell-free assay,,,0.5 µM,remaining signal,101%
C[C@@H]1CN(c2cc(-c3n[nH]c4ccc(OC5(C)CC5)cc34)ncn2)C[C@H](C)O1,cell-free assay,,competition with immobilised ligand,0.1 µM,remaining binding,64%
COc1cc2c(N3CCN(C(=O)Nc4ccc(OC(C)C)cc4)CC3)ncnc2cc1OCCCN1CCCCC1,cell-free assay,,,0.5 µM,remaining signal,106%
Cn1cc(Cl)c2c(Oc3c(F)cc(Nc4cc(Cl)nc(N)n4)cc3F)ccnc21,cell-free assay,,competition with immobilised ligand,0.1 µM,remaining binding,90%
CC(C)(C)c1nc2c(s1)c1nc(N)ncc1c1ccc(NS(=O)(=O)c3c(F)cccc3F)c(F)c12,enzyme activity,inhibitor,radiometric,1 µM,remaining activity,117%
Cc1sc(C(=O)NC2COC2)cc1-n1cc(NC(=O)Nc2c(F)cccc2Cl)cn1,enzyme activity,inhibitor,,10 µM,remaining activity,113%
CCS(=O)(=O)c1cc2cc(C[C@@](O)(CC(C)(C)c3ccc(F)cc3C(N)=O)C(F)(F)F)[nH]c2cn1,cell-free assay,,competition with immobilised ligand,1 µM,remaining binding,90%
Nc1ncnc2occ(-c3ccc(NC(=O)Nc4cc(C(F)(F)F)ccc4F)cc3)c12,cell-free assay,inhibitor,,20 µM,remaining signal,4.3%
